Reference: ChEMBL document CHEMBL2380254, “Optimization of tocotrienols as antiproliferative and antimigratory leads” (Eur J Med Chem, 2013)
pIC50: −log10 of the molar value.

Legend:
UACC-62 = assay: Growth inhibition of human UACC62 cells assessed as cell growth at 10 uM after 48 hrs by sulforhodamine B assay; type: functional; settings: UACC-62, 48 h, read-out: Activity
Procedure, shortened: (§1)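 Single-dose NCI-60 test at 10 µM. Cells were grown in RPMI 1640 with 5% FBS and 2 mM L-glutamine, preincubated 24 h, with T0 plates TCA-fixed. Exposure was 48 h at 37 °C, 5% CO2. Cells were fixed with cold TCA (final 10%, 4 °C, 60 min), stained with SRB and read at 515 nm. Percent growth was taken relative to T0 and untreated control; negative values denote cell kill.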

A498 = assay: Growth inhibition of human A498 cells after 48 hrs by sulforhodamine B assay; type: functional; settings: A498, 48 h
Procedure, shortened: (§2)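 NCI-60 screen: cells in RPMI 1640 with 5% FBS and 2 mM glutamine, 5000–40,000 cells/well, preincubated 24 h. Five concentrations (10-fold dilutions; 100 to 0.001 µM) applied for 48 h at 37 °C. TCA fixation, SRB stain, absorbance at 515 nm. Time-zero plates included; GI50 where 100×(T−T0)/(C−T0)=50.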

CAKI-1 = assay: Growth inhibition of human CAKI-1 cells after 48 hrs by sulforhodamine B assay; type: functional; settings: CAKI-1, 48 h; procedure, shortened: as §2
NCI-H460 = assay: Growth inhibition of human NCI-H460 cells assessed as cell growth at 10 uM after 48 hrs by sulforhodamine B assay; type: functional; settings: NCI-H460, 48 h, read-out: Activity
Procedure, shortened: (§3)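 Single-dose NCI-60 screen: adherent cells in RPMI 1640 with 5% FBS were exposed to 10 µM for 48 h at 37 °C after a 24 h preincubation. They were fixed in situ with cold TCA (10% final), stained with 0.4% SRB in 1% acetic acid, solubilized in 10 mM Tris base, and read at 515 nm. Percent growth was taken relative to time-zero and control plates.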

SK-MEL-2 = assay: Growth inhibition of human SK-MEL-2 cells assessed as cell growth at 10 uM after 48 hrs by sulforhodamine B assay; type: functional; settings: SK-MEL-2, 48 h, read-out: Activity; procedure, shortened: as §3
MDA-MB-231 [1] = assay: Growth inhibition of human MDA-MB-231 cells after 48 hrs by sulforhodamine B assay; type: functional; settings: MDA-MB-231, 48 h
Procedure, shortened: (§4)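 NCI-60 panel cells grown in RPMI 1640 with 5% FBS and 2 mM L-glutamine, seeded at 5000–40,000 cells/well and preincubated 24 h. Five 10-fold dilutions (0.001–100 µM) from DMSO stocks were added for 48 h at 37 °C. Adherent cells were fixed with cold TCA (10% final) for 60 min at 4 °C, stained with 0.4% SRB, and read at 515 nm. GI50 was set where 100×(T−T0)/(C−T0)=50.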

U-251 = assay: Growth inhibition of human U251 cells assessed as cell growth at 10 uM after 48 hrs by sulforhodamine B assay; type: functional; settings: U-251, 48 h, read-out: Activity; procedure, shortened: as §1
MCF7 = assay: Antiproliferative activity against human MCF7 cells by MTT assay; type: functional, cell-based
Procedure, shortened: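 Cells plated at 8 × 10^3/well (MDA-MB-231) or 10^4/well (MCF7) in 96-well plates. Compounds fed in media with 5% FBS (MDA-MB-231) or 1% FBS (MCF7). MTT read-out of viable cells.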

MDA-MB-231 [2] = assay: Growth inhibition of human MDA-MB-231 cells assessed as cell growth at 10 uM after 48 hrs by sulforhodamine B assay; type: functional; settings: MDA-MB-231, 48 h, read-out: Activity; procedure, shortened: as §3
SNB-19 = assay: Growth inhibition of human SNB19 cells after 48 hrs by sulforhodamine B assay; type: functional; settings: SNB-19, 48 h
Procedure, shortened: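 NCI-60 five-dose screen. Cells were grown in RPMI 1640 with 5% FBS and 2 mM L-glutamine, plated at 5000–40,000 cells/well and incubated 24 h before dosing, with T0 plates TCA-fixed. DMSO stocks were diluted to doses of […] and exposed 48 h at 37 °C, 5% CO2. Cells were fixed with cold TCA (final 10%, 60 min, 4 °C), stained with 0.4% SRB in 1% acetic acid for 10 min, solubilized in 10 mM trizma base and read at 515 nm. GI50 is where 100×(T−T0)/(C−T0)=50.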

SF-295 = assay: Growth inhibition of human SF295 cells after 48 hrs by sulforhodamine B assay; type: functional; settings: SF-295, 48 h; procedure, shortened: as §4
OVCAR-3 = assay: Growth inhibition of human OVCAR3 cells assessed as cell growth at 10 uM after 48 hrs by sulforhodamine B assay; type: functional; settings: OVCAR-3, 48 h, read-out: Activity; procedure, shortened: as §3
T47D = assay: Growth inhibition of human T47D cells assessed as cell growth at 10 uM after 48 hrs by sulforhodamine B assay; type: functional; settings: read-out: Activity; procedure, shortened: as §1
CCRF-CEM = assay: Growth inhibition of human CCRF-CEM cells assessed as cell growth at 10 uM after 48 hrs by sulforhodamine B assay; type: functional; settings: read-out: Activity
Procedure, shortened: (§5)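 NCI-60 single-dose screen at 10 µM: cells in RPMI 1640 with 5% FBS, preincubated 24 h, then exposed 48 h at 37 °C. TCA fixation (16% final for suspension cells), SRB staining, absorbance 515 nm. Percent growth relative to time-zero and untreated control plates; negative values indicate cell kill.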

SF-268 = assay: Growth inhibition of human SF268 cells assessed as cell growth at 10 uM after 48 hrs by sulforhodamine B assay; type: functional; settings: SF-268, 48 h, read-out: Activity; procedure, shortened: as §3
HL-60(TB) = assay: Growth inhibition of human HL-60(TB) cells after 48 hrs by sulforhodamine B assay; type: functional; settings: HL-60, 48 h
Procedure, shortened: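 HL-60(TB) cells (suspension) grown in RPMI 1640 with 5% FBS and 2 mM L-glutamine. They were plated and preincubated for 24 h, with T0 plates fixed at that point. Drug was given at five 10-fold dilutions for 48 h at 37 °C. Settled cells were fixed with TCA (16% final), stained with 0.4% SRB in 1% acetic acid and read at 515 nm. GI50 was taken where 100×(T−T0)/(C−T0)=50.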

HOP-62 = assay: Growth inhibition of human HOP62 cells assessed as cell growth at 10 uM after 48 hrs by sulforhodamine B assay; type: functional; settings: HOP-62, 48 h, read-out: Activity; procedure, shortened: as §5
786-0 = assay: Growth inhibition of human 786-0 cells assessed as cell growth at 10 uM after 48 hrs by sulforhodamine B assay; type: functional; settings: 786-0, 48 h, read-out: Activity; procedure, shortened: as §5
OVCAR-8 = assay: Growth inhibition of human OVCAR8 cells assessed as cell growth at 10 uM after 48 hrs by sulforhodamine B assay; type: functional; settings: OVCAR-8, 48 h, read-out: Activity; procedure, shortened: as §3
IGROV-1 = assay: Growth inhibition of human IGROV1 cells assessed as cell growth at 10 uM after 48 hrs by sulforhodamine B assay; type: functional; settings: IGROV-1, 48 h, read-out: Activity; procedure, shortened: as §5
NCI-H226 = assay: Growth inhibition of human NCI-H226 cells assessed as cell growth at 10 uM after 48 hrs by sulforhodamine B assay; type: functional; settings: NCI-H226, 48 h, read-out: Activity; procedure, shortened: as §3

Row | SMILES | growth at 10 µM (UACC-62) | GI50 (A498) | GI50 (CAKI-1) | growth at 10 µM (NCI-H460) | growth at 10 µM (SK-MEL-2) | GI50 (MDA-MB-231 [1]) | growth at 10 µM (U-251) | pIC50 (MCF7) | growth at 10 µM (MDA-MB-231 [2]) | GI50 (SNB-19) | GI50 (SF-295) | growth at 10 µM (OVCAR-3) | growth at 10 µM (T47D) | growth at 10 µM (CCRF-CEM) | growth at 10 µM (SF-268) | GI50 (HL-60(TB)) | growth at 10 µM (HOP-62) | growth at 10 µM (786-0) | growth at 10 µM (OVCAR-8) | growth at 10 µM (IGROV-1) | further results
1 | CC(C)=CCC/C(C)=C/CC/C(C)=C/CC[C@]1(C)CCc2c3c(c(C)c(C)c2O1)OCN(CCCCCO)C3 | 99.2% | 5.76 µM | 5.33 µM | -49.6% | 107% | 5.87 µM | 58.6% | < 4.70 | 55% | 5.99 µM | 6.12 µM | 65.2% | 94.4% | 54.9% | 75.9% | 6.26 µM | 114% | 90.2% | 69% | 63.7% | growth at 10 µM (NCI-H226): 102%
2 | CC(C)=CCC/C(C)=C/CC/C(C)=C/CC[C@]1(C)CCc2c3c(c(C)c(C)c2O1)OCN(CCCCO)C3 | 96.6% | > 10 µM | > 10 µM | 4.31% | 95.8% | 2.34 µM | 14.8% | < 4.70 | 37.9% | 3.03 µM | 2.08 µM | 79.9% | 59.1% | 39.9% | 75.2% | 3.86 µM | 75% | 72.8% | 87.3% | 48.2% | growth at 10 µM (NCI-H226): 100%
3 | CC(C)=CCC/C(C)=C/CC/C(C)=C/CC[C@]1(C)CCc2c3c(c(C)c(C)c2O1)OCN(CCCCCCCCO)C3 | 93.1% | 2.32 µM | 4.38 µM | 9.26% | 71.7% | 2.89 µM | 34% | < 4.70 | 40.7% | 2.47 µM | 3.16 µM | 31.7% | 56.1% | 10.4% | 54.9% | 3.44 µM | 63.2% | 59.8% | 72.1% | -53.1% | growth at 10 µM (NCI-H226): 91.6%
